Test results published in ChEMBL document CHEMBL3351567, “Heterodimeric ent-kauranoids from Isodon tenuifolius” (J Nat Prod, 2014).

How the values were obtained:
Format in all cases: functional, cell-based
[1] = test system: SW480; test: Cytotoxicity against human SW480 cells after 48 hrs by MTT assay; conditions: SW480, 48 h
Method in brief: (§1)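 Cells grown in RPMI-1640 or DMEM with 10% FBS, 37 °C, 5% CO2. Seeded at 1 × 10^5 cells/mL in 100 μL; adherent lines attached 12 h before dosing, suspension cells seeded at dosing. Compound at various concentrations in triplicate, 48 h. MTT (100 μg) added for 4 h, lysed with 20% SDS–50% DMF, OD 595 nm. IC50 by Reed–Muench method; cisplatin and paclitaxel as positive controls.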

[2] = Cytotoxicity against human HL60 cells after 48 hrs by MTT assay; conditions: HL-60, 48 h; method in brief: as §1
[3] = test system: MCF7; test: Cytotoxicity against human MCF7 cells after 48 hrs by MTT assay; conditions: MCF7, 48 h; method in brief: as §1
[4] = test system: SMMC-7721; test: Cytotoxicity against human SMMC7721 cells after 48 hrs by MTT assay; conditions: SMMC-7721, 48 h; method in brief: as §1
[5] = test system: A549; test: Cytotoxicity against human A549 cells after 48 hrs by MTT assay; conditions: A549, 48 h; method in brief: as §1

SMILES | IC50 [1] [µM] | IC50 [2] [µM] | IC50 [3] [µM] | IC50 [4] [µM] | IC50 [5] [µM]
CC(=O)O[C@H]1C[C@@H]2C[C@@]3(C(=O)[C@]24CCC2=C(O4)[C@@]45CC(=O)[C@@H]6C(C)(C)[C@@H](OC(C)=O)C[C@H](O)[C@@]6(C)[C@@H]4C(=O)C[C@@H]2C5)[C@@H]1[C@]1(C)[C@@H](OC(C)=O)C[C@H](O)C(C)(C)[C@H]1C(=O)[C@@H]3OC(C)=O | > 10 | > 10 | > 10 | > 10 | > 10
CC(=O)O[C@H]1C[C@@H]2C[C@@]3(CC(=O)[C@@H]4C(C)(C)[C@@H](O)C[C@H](OC(C)=O)[C@@]4(C)[C@H]13)C(=O)[C@]21CC[C@@]12C(=O)[C@]13C[C@H]2C[C@H](OC(C)=O)[C@H]1[C@]1(C)[C@@H](OC(C)=O)C[C@H](O)C(C)(C)[C@H]1C(=O)[C@@H]3OC(C)=O | > 10 | > 10 | > 10 | > 10 | > 10
COC[C@@]1(C[C@@H]2C(=O)[C@]34C[C@H]2C[C@H](OC(C)=O)[C@H]3[C@]2(C)[C@@H](OC(C)=O)C[C@H](O)C(C)(C)[C@H]2C(=O)[C@@H]4O)C(=O)[C@]23C[C@H]1C[C@H](OC(C)=O)[C@H]2[C@]1(C)[C@@H](OC(C)=O)C[C@H](O)C(C)(C)[C@H]1C(=O)[C@@H]3O | > 10 | > 10 | > 10 | > 10 | > 10
CC(=O)O[C@H]1C[C@@H]2C[C@@]3(C(=O)[C@]24CCC2=C(O4)[C@]45C[C@H]2C[C@H](OC(C)=O)[C@H]4[C@]2(C)[C@@H](OC(C)=O)C[C@H](O)C(C)(C)[C@H]2C(=O)[C@@H]5OC(C)=O)[C@@H]1[C@]1(C)[C@@H](OC(C)=O)C[C@H](OC(C)=O)C(C)(C)[C@H]1C(=O)[C@@H]3O | > 10 | > 10 | > 10 | > 10 | > 10
CC(=O)O[C@H]1C[C@@H]2C[C@@]3(C(=O)[C@]24CC[C@@]42C(=O)[C@]45C[C@H]2C[C@H](OC(C)=O)[C@H]4[C@]2(C)[C@@H](OC(C)=O)C[C@H](O)C(C)(C)[C@H]2C(=O)[C@@H]5O)[C@@H]1[C@]1(C)[C@@H](OC(C)=O)C[C@H](OC(C)=O)C(C)(C)[C@H]1C(=O)[C@@H]3OC(C)=O | > 10 | > 10 | > 10 | > 10 | > 10
COC[C@@]1(C[C@@H]2C(=O)[C@]34C[C@H]2C[C@H](OC(C)=O)[C@H]3[C@@]2(C)[C@H](C(=O)[C@@H]4O)C(C)(C)[C@@H](O)C[C@@H]2O)C(=O)[C@]23C[C@H]1C[C@H](OC(C)=O)[C@H]2[C@]1(C)[C@@H](OC(C)=O)C[C@H](O)C(C)(C)[C@H]1C(=O)[C@@H]3O | > 10 | > 10 | > 10 | > 10 | > 10
CC(=O)O[C@H]1C[C@@H]2C[C@@]3(C(=O)[C@]24CCC2=C(O4)[C@]45C[C@H]2C[C@H](OC(C)=O)[C@H]4[C@]2(C)[C@@H](OC(C)=O)C[C@H](O)C(C)(C)[C@H]2[C@@H](O)[C@@H]5O)[C@@H]1[C@]1(C)[C@@H](OC(C)=O)C[C@H](O)C(C)(C)[C@H]1[C@@H](O)[C@@H]3O | > 10 | > 10 | > 10 | > 10 | > 10
COC[C@@]1(C[C@@H]2C(=O)[C@]34C[C@H]2C[C@H](OC(C)=O)[C@H]3[C@]2(C)[C@@H](OC(C)=O)C[C@H](O)C(C)(C)[C@H]2C(=O)[C@@H]4O)C(=O)[C@]23C[C@H]1C[C@H](OC(C)=O)[C@H]2[C@]1(C)[C@@H](OC(C)=O)C[C@H](O)C(C)(C)[C@H]1C(=O)[C@H]3O | > 10 | > 10 | > 10 | > 10 | > 10
CC(=O)O[C@H]1C[C@@H]2C[C@@]3(C(=O)[C@H]2C[C@]2(CO)C(=O)[C@]45C[C@H]2C[C@H](OC(C)=O)[C@H]4[C@]2(C)[C@@H](OC(C)=O)C[C@H](O)C(C)(C)[C@H]2C(=O)[C@@H]5O)[C@@H]1[C@]1(C)[C@@H](OC(C)=O)C[C@H](O)C(C)(C)[C@H]1C(=O)[C@@H]3O | > 10 | > 10 | > 10 | > 10 | > 10
CC(=O)O[C@H]1C[C@@H]2C[C@@]3(C(=O)[C@]24CCC2=C(O4)[C@]45C[C@H]2C[C@H](OC(C)=O)[C@H]4[C@]2(C)[C@@H](OC(C)=O)C[C@H](O)C(C)(C)[C@H]2C(=O)[C@@H]5O)[C@@H]1[C@]1(C)[C@@H](OC(C)=O)C[C@H](O)C(C)(C)[C@H]1C(=O)[C@@H]3O | > 10 | > 10 | > 10 | > 10 | > 10
CC(=O)O[C@H]1C(=O)[C@@]2(C)[C@H]([C@H](OC(=O)c3ccccc3)[C@]3(O)C[C@H](OC(=O)[C@H](O)[C@@H](NC(=O)c4ccccc4)c4ccccc4)C(C)=C1C3(C)C)[C@]1(OC(C)=O)CO[C@@H]1C[C@@H]2O [PACLITAXEL] | – | < 0.008 | < 0.008 | < 0.008 | < 0.008
CC(=O)O[C@H]1C[C@@H]2C[C@@]3(C4=C2CC[C@@]2(O4)C(=O)[C@]45C[C@H]2C[C@H](OC(C)=O)[C@H]4[C@]2(C)[C@@H](OC(C)=O)C[C@H](O)C(C)(C)[C@H]2C(=O)[C@@H]5OC(C)=O)[C@@H]1[C@]1(C)[C@@H](OC(C)=O)C[C@H](OC(C)=O)C(C)(C)[C@H]1C(=O)[C@@H]3O | 4 | 4.6 | 4.2 | 9.9 | > 10
COC[C@@]1(C[C@@H]2C(=O)[C@]34C[C@H]2C[C@H](OC(C)=O)[C@H]3[C@]2(C)[C@@H](OC(C)=O)C[C@H](O)C(C)(C)[C@H]2C(=O)[C@@H]4O)C(=O)[C@]23C[C@H]1C[C@H](O)[C@H]2[C@@]1(C)[C@H](C(=O)[C@@H]3O)C(C)(C)[C@@H](O)C[C@@H]1O | > 10 | > 10 | > 10 | > 10 | > 10
